Test results published in paper PMC5088453 (ACS Omega, 2016).
Like-named read-outs stand apart in the source and are kept apart here.

What was measured:
[1] = system: lipopolysaccharide-induced mouse BV-2 microglial cells; details: lipopolysaccharide-induced BV-2 cells, concentration-dependent; cited from earlier work
[2] = system: mouse BV-2 microglial cells; details: cited from earlier work
[3] = format: in vivo, C57Bl/6J mice; details: for FruArg concentration in plasma: mice, i.p. 2.5 μL/g BW of 40 mM FruArg
Method in brief: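 In male C57Bl/6J mice (8 weeks; i.p. 40 mM; n = 3 per time), terminal heparinized blood was taken by cardiac puncture at 15, 30, 60 and 180 min. Plasma was stored at −80 °C. Samples (25 μL plasma plus L-lysine-d8 internal standard) went through phospholipid-removal SPE, then C18 UPLC–MS/MS MRM. Quantitation used a plasma-matrix calibration with 1/x2 weighting. PK parameters came from a fit of the concentration–time curve.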

[4] = Stability of the FruArg stock solution; format: physicochemical; details: 200 mM hydroacetate salt in double-distilled water, at 4 °C
[5] = format: in vivo, C57Bl/6J mice; details: mice, i.p. 40 mM, 2.5 μL/g BW, 15 min; cerebellum, cortex, striatum, hippocampus
Method in brief: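 Male C57Bl/6J mice, 8 weeks old, n = 3, given 40 mM test compound i.p. Brains were saline-perfused, dissected into regions, flash-frozen and stored at −80 °C. Tissue was homogenized in 3 vol water, then centrifuged 20 min at 4 °C. Supernatant (50 μL) was spiked with L-lysine-d8 internal standard and cleaned by phospholipid-removal SPE. Read-out: C18 UPLC–ESI–MS/MS (MRM), expressed as pmol/mg tissue, mean ± SE.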

[6] = at 10 min, 25 mg/kg; ref 39 (Gooyit et al.); cited from earlier work
[7] = mice plasma, i.p. 40 mM, 2.5 μL/g BW

| Structure (SMILES) | nitric oxide (NO) production [1] | cell viability [2] | clearance (Cl) [3, 7] | elimination rate (k) [3, 7] | half-life (t1/2) [3, 7] [min] | volume distribution (VD) [3, 7] | AUC0→∞ ([3]; mice plasma, i.p. 40 mM, 2.5 μL/g BW, extrapolated to infinity) [µM·min] | clearance (Cl) ([3]; mice plasma, i.p. 40 mM, 2.5 μL/g BW, unit as in Table 2) | FruArg concentration in plasma ([3]; 15 min, average n = 3 ± SE) [µM] | FruArg concentration in plasma ([3]; 30 min, average n = 3 ± SE) [µM] | FruArg concentration in plasma ([3]; 60 min, average n = 3 ± SE) [µM] | FruArg concentration in plasma ([3]; 180 min, plasma LOQ 1 μM) | stability of stock solution [4] | FruArg concentration in brain tissue, all four subregions [5] | concentration in the brain tissue [6] [pmol/mg] |
| --- | --- | --- | --- | --- | --- | --- | --- | --- | --- | --- | --- | --- | --- | --- | --- |
| N=C(N)NCCC[C@H](NCC(=O)[C@@H](O)[C@H](O)[C@H](O)CO)C(=O)O [FruArg, N-α-(1-deoxy-D-fructos-1-yl)-L-arginine] | suppressing nitric oxide (NO) production | without affecting the cell viability | 1.8 × 10^–4 L·min | 6.91 × 10^–2 min^–1 | 10.03 | 2.63 × 10^–3 L | 4930 | 1.8 × 10^–4 L·min^–1 | 111 ± 3 | 33 ± 9 | 5 ± 2 | below the LOQ | at least 6 months | 4–7 pmol/mg tissue | – |
| O=S(=O)(CC1CS1)c1ccc(Oc2ccccc2)cc1 (stereo not drawn) [SB-3CT] | – | – | – | – | – | – | – | – | – | – | – | – | – | – | 5.0 ± 0.8 |
